pIC50: −log10 of the molar value. Active and inactive are the calls of the source. The rule behind the calls is not given here.
How the values were obtained:
[1] = system: Radical scavenging activity; test: Antioxidant activity of the compound assessed as DPPH radical scavenging activity at 50 uM; type: functional
Method in brief: (§1)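 Scavenging of the DPPH radical read by absorbance at 520 nm. % scavenging = (A_blank − A_sample)/A_blank × 100. Scavenging also followed at 0.5, 1, 2, 4, 6, 12 and 24 h. Three independent experiments, mean ± SD, one-way ANOVA.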

[2] = Antioxidant activity of the compound in phosphate buffer at pH 6.6 assessed as potassium ferric cyanide ion reducing activity at 6.25 to 100 uM after 20 mins; type: functional; set-up: scale not given: the % may be the effect or the level left
Method in brief: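 Ferricyanide reducing power: sample in 0.2 M phosphate buffer, pH 6.6, incubated with 1% w/v potassium ferricyanide at 50 °C for 20 min. Reducing effect expressed relative to vitamin C; three independent experiments, mean ± SD.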

[3] = Antioxidant activity of the compound assessed as phosphate/Mo5 complex formation at 6.25 to 100 uM after 90 mins; type: functional
Method in brief: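 Phosphomolybdenum method: compound incubated with 0.6 M H2SO4, 28 mM sodium phosphate and 4 mM ammonium molybdate at 95 °C for 90 min. After cooling to room temperature, absorbance read at 695 nm against a blank. Result expressed as vitamin C equivalent; three independent experiments, mean ± SD.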

[4] = system: Radical scavenging activity; test: Antioxidant activity of the compound assessed as DPPH radical scavenging activity; type: functional; method in brief: as §1
[5] = system: RAW264.7; test: Cytotoxicity against mouse RAW264.7 cells up to 100 uM after 24 hrs by MTT assay; type: cell-based; conditions: raw264.7, 24 h
Method in brief: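 RAW 264.7 cells (DMEM, 10% FBS, 2 mM glutamine, penicillin/streptomycin; 37 °C, 5% CO2) seeded at 1 × 10^4 cells/well. After 24 h, treated with a range of compound concentrations for 24 h. MTT (1 mg/mL) added for 4 h, formazan dissolved in DMSO, absorbance read at 540 nm.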

[6] = Ratio of alpha-tocopherol IC50 to compound IC50 for antioxidant activity of the compound assessed as DPPH radical scavenging activity
[7] = system: RAW264.7; test: Antioxidant activity in mouse RAW264.7 cells assessed as inhibition of H2O2-induced intracellular ROS formation after 30 mins in dark prior to H2O2 challenge measured after 30 mins post H2O2 challenge by H2DCF-DA based flow cytometry; type: functional, cell-based
Method in brief: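 RAW 264.7 cells grown in DMEM/10% FBS at 37 °C, 5% CO2. Loaded with 20 µM H2DCF-DA in HBSS for 30 min, then compound (50 and 100 µM) in HBSS for 30 min at 37 °C in the dark. H2O2 challenge for 30 min, cells scraped and filtered, flow cytometry at 488 nm excitation. Geometric mean fluorescence reported; three independent experiments, mean ± SD.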

| pIC50 [4] | SMILES | Activity [1] | Activity [2] | Activity [3] [%] | Activity [5] | Ratio IC50 [6] | inhibition [7] |
| --- | --- | --- | --- | --- | --- | --- | --- |
| – | O=C1O[C@H]([C@@H](O)CO)C(O)=C1O | Active | Active | – | – | – | – |
| 4.58 | O=C1[C@@H]2CCC[C@@H]1[C@H](c1ccc(O)c(O)c1)N[C@@H]2c1ccc(O)c(O)c1 | 80% | 163% | 62.3 | Non-toxic | 1 | Dose-dependent effect |
| 4.45 | COc1cc(/C=C/C(=O)CC(=O)/C=C/c2ccc(O)c(OC)c2)ccc1O [CURCUMIN] | – | – | – | – | – | – |
| 4.23 | Cc1c(C)c2c(c(C)c1O)CC[C@@](C)(CCC[C@H](C)CCC[C@H](C)CCCC(C)C)O2 [ALPHA-TOCOPHEROL] | Active | – | – | – | – | – |
| 4.44 | Oc1ccccc1O [CATECHOL] | – | – | – | – | – | – |
| – | COc1cc([C@H]2N[C@@H](c3ccc(O)c(OC)c3)[C@H]3CCC[C@H]2C3=O)ccc1O | 80% | 116% | 56.8 | – | – | – |

Source: ChEMBL document CHEMBL2150890, “Antioxidant properties of Mannich bases” (Bioorg Med Chem Lett, 2012)
